Source: PMC7079113 (Diabetes, Obesity & Metabolism, 2019)
Marks after values point to notes of the source that are not given here.

Assays:
glucose infusion rate = assay: 30-hour automated euglycaemic clamp; assay type: in vivo, patients with type 1 diabetes mellitus (human); conditions: for AUCGIR0–6h, geometric mean (90% CI): 0-6 h; for AUCGIR0–6h, geometric mean (90% CI) / AUCGIR6–30h, geometric mean (90% CI): N = 111 MYL-1501D, 111 US IG, 113 EU IG; for AUCGIR6–30h, geometric mean (90% CI): 6-30 h
[1] = Single-dose safety and local tolerability; assay type: in vivo, patients with type 1 diabetes mellitus (human); conditions: for Hypoglycaemic events at various time points after the clamp period: > 30 hours after injection, considered a side effect of the patients' usual insulin treatment; for Number of AEs during or after administration / Patients who experienced AEs during or after administration / Patients who experienced AEs during or after administration, percentage: safety population N = 114
In short: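 Randomised crossover in which each patient received three insulin glargine preparations as single s.c. 0.4 U/kg doses, at visits 5–28 days apart (minimum 5-day washout). Each dose was given under a 30-h automated euglycaemic clamp. Safety and injection-site tolerability were assessed at each visit: AEs, haematology, biochemistry, urinalysis, physical exam, vital signs, ECGs and blood glucose. Hypoglycaemia was graded severe/symptomatic/asymptomatic. Results were summarised descriptively.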

[2] = LC–MS/MS; for AUCins.0‐6h of M1, geometric mean (90% CI) / AUCins.6‐30h of M1, geometric mean (90% CI): secondary PK endpoint, 87 US IG; for AUCins.0‐6h of M1, geometric mean (90% CI): N = 85 MYL-1501D, 84 EU IG; for AUCins.6‐30h of M1, geometric mean (90% CI): N = 87 MYL-1501D, 86 EU IG
[3] = ELISA, ratio of treatments vs US IG
[4] = secondary PD, vs US IG, N = 111
[5] = vs US IG, N = 74 (MYL-1501D), 72 (EU IG)

Substance | AUCGIR0–6h, geometric mean (90% CI) (glucose infusion rate; secondary PD) | AUCGIR6–30h, geometric mean (90% CI) (glucose infusion rate; secondary PD) | Hypoglycaemic events at various time points after the clamp period [1] | Injection site reactions ([1]; mild, single s.c. 0.4 U/kg) | Tolerability ([1]; single s.c. 0.4 U/kg) | Number of AEs during or after administration ([1]; single s.c. 0.4 U/kg) [AEs] | Patients who experienced AEs during or after administration ([1]; single s.c. 0.4 U/kg) [patients] | Patients who experienced AEs during or after administration, percentage ([1]; single s.c. 0.4 U/kg) [%] | AUCins.0‐6h of M1, geometric mean (90% CI) [2] | AUCins.6‐30h of M1, geometric mean (90% CI) [2] | AUCins.0–30h, geometric LS mean ratio (90% CI) vs US IG ([3]; N = 107) | Cins.max, geometric LS mean ratio (90% CI) vs US IG ([3]; N = 110) | AUCGIR0–30h (secondary analysis), geometric LS mean ratio (90% CI) vs US IG (glucose infusion rate; including very low response profiles, linear mixed model, vs US IG, n = 111) | GIRmax, geometric LS mean ratio (90% CI) vs US IG (glucose infusion rate; primary PD, vs US IG, N = 102) | AUCGIR0–6h, geometric LS mean ratio (90% CI) vs US IG (glucose infusion rate; [4]) | AUCGIR6–30h, geometric LS mean ratio (90% CI) vs US IG (glucose infusion rate; [4]) | AUCins.0‐6h of M1, geometric LS mean ratio (90% CI) vs US IG ([2]; vs US IG, N = 73 (MYL-1501D), 71 (EU IG)) | AUCins.0–30h of M1, geometric LS mean ratio (90% CI) vs US IG [2, 5] | AUCins.6‐30h of M1, geometric LS mean ratio (90% CI) vs US IG [2, 5] | Cins.max of M1, geometric LS mean ratio (90% CI) vs US IG [2, 5]
insulin glargine [US IG] | 88.3 (59.7–131) mg/kg | 522 (384–710) mg/kg | 16 | one | generally well tolerated | 34 | 20 | 17.9 | 192 (171–217) pmol·h/L | 1086 (1000–1179) pmol·h/L | – | – | – | – | – | – | – | – | – | –
insulin glargine [EU IG] | 72.8 (49.4–107) mg/kg | 567 (418–769) mg/kg | six | – | generally well tolerated | 34 | 24 | 21.1 | 203 (180–229) pmol·h/L | 1088 (1001–1181) pmol·h/L | 1.02 (0.95–1.09) | 1.00 (0.93–1.08) | 0.96 (0.77–1.20) ^e | 0.98 (0.90–1.07) | 0.82 (0.55–1.23) | 1.09 (0.79–1.48) | 1.06 (0.93–1.20) | 1.01 (0.94–1.08) | 1.00 (0.93–1.08) | 1.02 (0.96–1.08)
